In ChEMBL document CHEMBL5058577, “EUbOPEN Chemogenomics Library 2 (Multiplex)” (2022):

Test system: Fibroblast
Experiment: Multiplex assay against human fibroblast
Assay type: toxicity, cell-based
Procedure, shortened: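 On a CQ1 microscope at 37°C and 5% CO2, live cells were imaged after compound addition. They had been stained at seeding with Hoechst33342, BioTracker Green Microtubule Cytoskeleton Dye, MitoTracker Red and Annexin V Alexa Fluor 680. CellPathfinder machine-learning gating assigned cells to Hoechst high-intensity objects or normal cells, normal cells to healthy, pyknosed or fragmented nuclei, and pyknosed cells to mitotic or apoptotic. Tubulin, mitochondrial-mass and membrane-permeability phenotypes are per cents of healthy-nucleus cells.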

[1] = 12 h, 1 µM, compound concentration 1 uM, replicate 1
[2] = 12 h, 1 µM, compound concentration 1 uM, replicate 2
[3] = 12 h, 10 µM, compound concentration 10 uM, replicate 1
[4] = 12 h, 10 µM, compound concentration 10 uM, replicate 2
[5] = 24 h, 1 µM, compound concentration 1 uM, replicate 1
[6] = 24 h, 1 µM, compound concentration 1 uM, replicate 2
[7] = 24 h, 10 µM, compound concentration 10 uM, replicate 1
[8] = 24 h, 10 µM, compound concentration 10 uM, replicate 2
[9] = 48 h, 1 µM, compound concentration 1 uM, replicate 1
[10] = 48 h, 1 µM, compound concentration 1 uM, replicate 2
[11] = 48 h, 10 µM, compound concentration 10 uM, replicate 1
[12] = 48 h, 10 µM, compound concentration 10 uM, replicate 2

SMILES: Cc1cccc(NC(=O)CN2CCC(c3ccccn3)CC2)c1.Cl.Cl
- Population Apoptotic (%) [1]: 47%
- Population Fragmented Nuclei (%) [1]: 16%
- Population Healthy Nuclei (%) [1]: 70%
- Population Hoechst High Intensity Objects (%) [1]: 4%
- Population Membrane Permeable-Phenotype (%) [1]: 0%
- Population Mitochondria Different-Phenotype (%) [1]: 6%
- Population Mitotic Cells (%) [1]: 52%
- Population Normal (%) [1]: 95%
- Population Pyknosed Nuclei (%) [1]: 12%
- Population Tubulin-Different-Phenotype (%) [1]: 34%
- Total Cell Count [1]: 140
- Population Apoptotic (%) [2]: 33%
- Population Fragmented Nuclei (%) [2]: 25%
- Population Healthy Nuclei (%) [2]: 55%
- Population Hoechst High Intensity Objects (%) [2]: 6%
- Population Membrane Permeable-Phenotype (%) [2]: 2%
- Population Mitochondria Different-Phenotype (%) [2]: 5%
- Population Mitotic Cells (%) [2]: 66%
- Population Normal (%) [2]: 93%
- Population Pyknosed Nuclei (%) [2]: 19%
- Population Tubulin-Different-Phenotype (%) [2]: 35%
- Total Cell Count [2]: 232
- Population Apoptotic (%) [3]: 59%
- Population Fragmented Nuclei (%) [3]: 8%
- Population Healthy Nuclei (%) [3]: 78%
- Population Hoechst High Intensity Objects (%) [3]: 10%
- Population Membrane Permeable-Phenotype (%) [3]: 1%
- Population Mitochondria Different-Phenotype (%) [3]: 7%
- Population Mitotic Cells (%) [3]: 40%
- Population Normal (%) [3]: 89%
- Population Pyknosed Nuclei (%) [3]: 13%
- Population Tubulin-Different-Phenotype (%) [3]: 36%
- Total Cell Count [3]: 229
- Population Apoptotic (%) [4]: 34%
- Population Fragmented Nuclei (%) [4]: 45%
- Population Healthy Nuclei (%) [4]: 30%
- Population Hoechst High Intensity Objects (%) [4]: 2%
- Population Membrane Permeable-Phenotype (%) [4]: 6%
- Population Mitochondria Different-Phenotype (%) [4]: 10%
- Population Mitotic Cells (%) [4]: 65%
- Population Normal (%) [4]: 98%
- Population Pyknosed Nuclei (%) [4]: 23%
- Population Tubulin-Different-Phenotype (%) [4]: 56%
- Total Cell Count [4]: 100
- Population Apoptotic (%) [5]: 50%
- Population Fragmented Nuclei (%) [5]: 18%
- Population Healthy Nuclei (%) [5]: 70%
- Population Hoechst High Intensity Objects (%) [5]: 2%
- Population Membrane Permeable-Phenotype (%) [5]: 0%
- Population Mitochondria Different-Phenotype (%) [5]: 8%
- Population Mitotic Cells (%) [5]: 50%
- Population Normal (%) [5]: 97%
- Population Pyknosed Nuclei (%) [5]: 10%
- Population Tubulin-Different-Phenotype (%) [5]: 25%
- Total Cell Count [5]: 134
- Population Apoptotic (%) [6]: 40%
- Population Fragmented Nuclei (%) [6]: 26%
- Population Healthy Nuclei (%) [6]: 53%
- Population Hoechst High Intensity Objects (%) [6]: 4%
- Population Membrane Permeable-Phenotype (%) [6]: 4%
- Population Mitochondria Different-Phenotype (%) [6]: 6%
- Population Mitotic Cells (%) [6]: 59%
- Population Normal (%) [6]: 95%
- Population Pyknosed Nuclei (%) [6]: 19%
- Population Tubulin-Different-Phenotype (%) [6]: 30%
- Total Cell Count [6]: 239
- Population Apoptotic (%) [7]: 64%
- Population Fragmented Nuclei (%) [7]: 11%
- Population Healthy Nuclei (%) [7]: 81%
- Population Hoechst High Intensity Objects (%) [7]: 7%
- Population Membrane Permeable-Phenotype (%) [7]: 0%
- Population Mitochondria Different-Phenotype (%) [7]: 11%
- Population Mitotic Cells (%) [7]: 35%
- Population Normal (%) [7]: 92%
- Population Pyknosed Nuclei (%) [7]: 6%
- Population Tubulin-Different-Phenotype (%) [7]: 38%
- Total Cell Count [7]: 217
- Population Apoptotic (%) [8]: 42%
- Population Fragmented Nuclei (%) [8]: 45%
- Population Healthy Nuclei (%) [8]: 34%
- Population Hoechst High Intensity Objects (%) [8]: 0%
- Population Membrane Permeable-Phenotype (%) [8]: 11%
- Population Mitotic Cells (%) [8]: 57%
- Population Normal (%) [8]: 100%
- Population Pyknosed Nuclei (%) [8]: 20%
- Population Tubulin-Different-Phenotype (%) [8]: 50%
- Total Cell Count [8]: 105
- Population Apoptotic (%) [9]: 80%
- Population Fragmented Nuclei (%) [9]: 25%
- Population Healthy Nuclei (%) [9]: 63%
- Population Hoechst High Intensity Objects (%) [9]: 3%
- Population Membrane Permeable-Phenotype (%) [9]: 1%
- Population Mitochondria Different-Phenotype (%) [9]: 3%
- Population Mitotic Cells (%) [9]: 20%
- Population Normal (%) [9]: 96%
- Population Pyknosed Nuclei (%) [9]: 11%
- Population Tubulin-Different-Phenotype (%) [9]: 28%
- Total Cell Count [9]: 138
- Population Apoptotic (%) [10]: 60%
- Population Fragmented Nuclei (%) [10]: 31%
- Population Healthy Nuclei (%) [10]: 55%
- Population Membrane Permeable-Phenotype (%) [10]: 4%
- Population Mitotic Cells (%) [10]: 39%
- Population Pyknosed Nuclei (%) [10]: 12%
- Population Tubulin-Different-Phenotype (%) [10]: 35%
- Total Cell Count [10]: 229
- Population Apoptotic (%) [11]: 76%
- Population Fragmented Nuclei (%) [11]: 17%
- Population Healthy Nuclei (%) [11]: 75%
- Population Hoechst High Intensity Objects (%) [11]: 7%
- Population Membrane Permeable-Phenotype (%) [11]: 2%
- Population Mitochondria Different-Phenotype (%) [11]: 5%
- Population Mitotic Cells (%) [11]: 23%
- Population Normal (%) [11]: 92%
- Population Pyknosed Nuclei (%) [11]: 7%
- Population Tubulin-Different-Phenotype (%) [11]: 44%
- Total Cell Count [11]: 238
- Population Apoptotic (%) [12]: 28%
- Population Fragmented Nuclei (%) [12]: 54%
- Population Healthy Nuclei (%) [12]: 39%
- Population Hoechst High Intensity Objects (%) [12]: 1%
- Population Mitochondria Different-Phenotype (%) [12]: 16%
- Population Mitotic Cells (%) [12]: 71%
- Population Normal (%) [12]: 98%
- Population Pyknosed Nuclei (%) [12]: 6%
- Population Tubulin-Different-Phenotype (%) [12]: 61%
- Total Cell Count [12]: 109
